Consider 30 compounds from PubChem BioAssay.

The source made the active and inactive calls.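 The calls were made as follows, unless noted: active = potentiation averaged over duplicate wells exceeding buffer-only control mean by more than 3 SD; inactive = the rest.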

The nature of test [1]: thallium flux activation in parental CHO cells, counter-screen for KCNQ1 potentiator project (AID 493006;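 active = duplicate-averaged activation above buffer control mean plus 5 SD of those controls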). The conditions noted are these: parental CHO-K1 cells, FluxOR thallium flux, at 10 µM; active compounds read high. The procedure, abridged: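 Test system: parental CHO-K1 cells, FluxOR dye-loaded / Probe or stimulus: potassium plus thallium depolarizing stimulus, 5x stock 12.5 mM K2SO4, Tl2SO4 / Timing: overnight 37 °C plating, 90 min dye, 20 min dark compound / Measured by: kinetic thallium-flux fluorescence / Read-out: max-minus-min fluorescence over baseline, percent of buffer-to-R-L3 span / Benchmarks: buffer and R-L3 controls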
A general note: A counterscreen serves to expose hits that act by an unwanted route or on another target.

In test [2] the target is Potassium voltage-gated channel subfamily KQT member 1 (Homo sapiens) (UniProt P51787). Briefly: KCNQ1 potassium channel potentiators, confirmation, FluxOR thallium flux, CHO cells, duplicates (AID 493007).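 As to outcome: cells depolarized by a potassium plus thallium sulfate stimulus after compound.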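 As to potentiation: 0% = buffer-only wells and 100% = R-L3 activator control.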 The conditions noted are these: KCNQ1 cell line, FluxOR thallium flux fluorescence, at 10 µM; active compounds read high, % of reference activator effect, buffer zero. The procedure, abridged:
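Assay system: CHO cells carrying KCNQ1 | Controls: Buffer and R-L3 controls | Schedule: FluxOR dye loading 90 min, compound exposure 20 min, room temperature | Read-out: Baseline-normalized fluorescence change, percent of buffer-to-R-L3 range | Replicates: Each compound tested in duplicate | Technique: Kinetic thallium influx fluorescence with FluxOR dye, 10 s baseline, 110 s post-stimulus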

In test [3] the target is Potassium voltage-gated channel subfamily KQT member 2 (Rattus norvegicus) (UniProt O88943). Briefly: rat KCNQ2 channel potentiation, selectivity assay for KCNQ1 potentiator project, KCNQ2-CHO-K1 cells (AID 493009;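 active = mean duplicate potentiation above the buffer control mean plus 5 SD of buffer wells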;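 also: assay conditions were tuned for KCNQ1 rather than KCNQ2 modulators; signal is max minus min fluorescence divided by baseline after thallium stimulus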). Particulars: FluxOR thallium flux fluorescence, at 10 µM; active compounds read high, scaled: buffer 0, activator control 100.
Potassium voltage-gated channel subfamily KQT member 2 (Rattus norvegicus), sequence (O88943 whole entry, looked up): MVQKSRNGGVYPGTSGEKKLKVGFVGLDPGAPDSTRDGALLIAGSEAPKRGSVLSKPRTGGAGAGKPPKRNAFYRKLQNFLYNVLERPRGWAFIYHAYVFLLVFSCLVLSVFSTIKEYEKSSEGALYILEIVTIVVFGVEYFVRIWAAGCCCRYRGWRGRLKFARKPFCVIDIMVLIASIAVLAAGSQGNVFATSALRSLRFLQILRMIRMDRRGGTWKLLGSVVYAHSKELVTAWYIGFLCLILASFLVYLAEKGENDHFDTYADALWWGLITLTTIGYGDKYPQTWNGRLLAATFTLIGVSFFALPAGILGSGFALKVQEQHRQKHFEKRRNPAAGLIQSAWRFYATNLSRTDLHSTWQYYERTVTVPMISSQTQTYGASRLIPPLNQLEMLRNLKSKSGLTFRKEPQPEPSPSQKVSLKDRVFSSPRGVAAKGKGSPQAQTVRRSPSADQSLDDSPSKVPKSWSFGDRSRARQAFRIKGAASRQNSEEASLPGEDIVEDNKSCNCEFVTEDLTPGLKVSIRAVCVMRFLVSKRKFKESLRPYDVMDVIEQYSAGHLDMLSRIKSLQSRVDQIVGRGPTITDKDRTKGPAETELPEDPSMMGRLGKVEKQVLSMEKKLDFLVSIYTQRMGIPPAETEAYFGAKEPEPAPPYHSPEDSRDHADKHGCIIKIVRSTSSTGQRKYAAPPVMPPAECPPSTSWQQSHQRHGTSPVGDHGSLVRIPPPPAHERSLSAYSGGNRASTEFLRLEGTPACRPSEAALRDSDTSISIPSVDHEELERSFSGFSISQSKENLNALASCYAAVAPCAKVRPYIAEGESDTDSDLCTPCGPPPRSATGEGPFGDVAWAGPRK
Test [4] deals with Potassium voltage-gated channel subfamily KQT member 1 (Homo sapiens) (UniProt P51787). Briefly: KCNQ1 channel current potentiators, confirmation, orthogonal assay for KCNQ1 potentiator project, IonWorks patch clamp, KCNQ1-CHO cells (AID 493184;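 active = current rise at least 3 SD above the untreated control mean in each of two repeat wells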). Particulars: automated patch clamp current, at 10 µM; active compounds read high. The procedure, abridged:
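Material: KCNQ1-expressing CHO cells; doses: 10 µM final, single point; probe or stimulus: voltage step from -90 mV holding to +40 mV, 2,000 ms; signal: automated voltage clamp, amphotericin B perforated patch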
(In general: Patch clamp records ionic current or voltage across a cell membrane.)

Potassium voltage-gated channel subfamily KQT member 1 (Homo sapiens), sequence (P51787 whole entry, looked up): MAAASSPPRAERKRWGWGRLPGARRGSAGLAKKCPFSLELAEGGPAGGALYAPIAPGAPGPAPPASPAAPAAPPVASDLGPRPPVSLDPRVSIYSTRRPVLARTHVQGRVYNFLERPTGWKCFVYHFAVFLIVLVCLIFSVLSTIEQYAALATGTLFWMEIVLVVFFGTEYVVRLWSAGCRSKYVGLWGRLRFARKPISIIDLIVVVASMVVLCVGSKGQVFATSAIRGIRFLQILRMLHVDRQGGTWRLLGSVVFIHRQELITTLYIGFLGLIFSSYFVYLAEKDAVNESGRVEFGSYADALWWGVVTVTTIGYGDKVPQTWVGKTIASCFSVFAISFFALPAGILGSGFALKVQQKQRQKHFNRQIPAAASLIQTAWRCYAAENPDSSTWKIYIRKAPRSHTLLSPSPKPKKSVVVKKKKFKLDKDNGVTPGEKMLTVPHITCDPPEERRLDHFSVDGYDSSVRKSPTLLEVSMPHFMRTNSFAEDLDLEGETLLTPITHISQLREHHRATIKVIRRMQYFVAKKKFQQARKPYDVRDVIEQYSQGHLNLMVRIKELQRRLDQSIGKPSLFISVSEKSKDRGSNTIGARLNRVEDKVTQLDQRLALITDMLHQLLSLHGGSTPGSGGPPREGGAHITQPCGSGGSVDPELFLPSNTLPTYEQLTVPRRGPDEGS

On to `O=C(Nc1nnc(-c2ccco2)o1)c1cccc(Cl)c1`, for which the outcome in test [1], in test [2], in test [3] and in test [4] was inactive.

`O=C(CN(Cc1ccccc1Cl)C(=O)c1csnn1)NC1CCCC1`: the result in test [1], in test [2], in test [3] and in test [4] was inactive.

For `Cc1[nH]n(-c2cccc3ccccc23)c(=O)c1/C=N/c1sc2c(c1C#N)CCC2`, in test [1], the activation was 204% (active). The potentiation in test [2] was 122% (active); in test [3], 288% (active). Further, in test [4], the outcome was inactive.

In the case of `O=C(NC(=S)Nc1nc2ccccc2s1)c1cccs1`, the activation in test [1] was 400% (active). Further, the figures for the potentiation in test [2] and in test [3] were 180% (active) and 389% (active), respectively. Further, the outcome in test [4] was inactive.

On to `O=C(N/N=C1/C(=O)c2cccc3cccc1c23)c1ccc(Cl)cc1`, for which the activation in test [1] is 145% (active). The potentiation in test [2] was 83.5% (active). Also, the result in test [3] and in test [4] was inactive.

For the compound `CC(C)CSC1=NSC2=NC(=O)/C(=C\c3ccccc3)C(=N)N12`, the activation in test [1] was 198% (active). The potentiation was 58% (active) in test [2] and 204% (active) in test [3]. For the same compound, the outcome in test [4] was inactive.

For `O=c1c2cc(Cl)cc(Cl)c2nc2n1CCC2`, the outcome in test [1], in test [2], in test [3] and in test [4] was inactive.

`CCC(=O)NC(=Nc1nc2ccccc2s1)NC(=O)CC`: the outcome in test [1], in test [2], in test [3] and in test [4] was inactive.

On to `CC1CCCCN1C(=S)NC(=O)c1cccs1` (stereo not given), for which the outcome in test [1], in test [2], in test [3] and in test [4] was inactive.

Regarding `COC(=O)C(C)Sc1nc2c(c(=O)n(C)c(=O)n2C)n1Cc1cccc(C)c1` (stereo not given), the outcome in test [1], in test [2], in test [3] and in test [4] was inactive.

`CCCCC(=O)N(c1ccc(OCC)cc1)C1C=CS(=O)(=O)C1` (stereo not given): the outcome in test [1], in test [2], in test [3] and in test [4] was inactive.

`CCOC(=O)NC(=S)Nc1ccc(C(C)(C)C)cc1Br`: the activation in test [1] is 213% (active). The potentiation in test [2] was 123% (active); in test [3], 249% (active). Moreover, the result in test [4] was inactive.

Turning to `NS(=O)(=O)c1ccc(NC(=S)Nc2ccc(OCc3ccccc3)cc2)cc1`, the result in test [1], in test [2], in test [3] and in test [4] was inactive.

For the compound `CC(=O)/C=C1/C(=O)Nc2ccccc21`, the activation in test [1] is 167% (active). The potentiation is 63.5% (active) in test [2] and 188% (active) in test [3]. For the same compound, the result in test [4] was inactive.

On to `Cc1ccc(-c2nc3ccccc3o2)cc1NC(=S)NC(=O)c1cc2ccccc2o1`, for which the outcome in test [1], in test [3] and in test [4] was inactive. Moreover, in test [2], the potentiation is 21.5% (active).

Regarding `CC(C)CSC1=NSC2=NC(=O)/C(=C\c3cccs3)C(=N)N12`, the outcome in test [1], in test [2], in test [3] and in test [4] was inactive.

`Cc1ccc(C(=O)O/N=C(\N)Cc2cccs2)c(Cl)c1`: the result in test [1], in test [2], in test [3] and in test [4] was inactive.

Turning to `CCC1(C)Cc2c(sc3nc(SC)[nH]c(=S)c23)CO1` (stereo not given), the activation in test [1] was 550% (active). Besides, the potentiation in test [2] is 194% (active); in test [3], 534% (active). For the same compound, the outcome in test [4] was inactive.

In the case of `O=c1c2cc(Br)ccc2nc(-c2ccccc2)n1O`, the activation in test [1] is 366% (active). For the same compound, the potentiation in test [2] is 63.5% (active); in test [3], 314% (active). For the same compound, the outcome in test [4] was inactive.

Take `CN(CC(=O)Nc1ccc(F)c(F)c1F)C(=O)CC1OC(=O)c2ccccc21` (stereo not given): the outcome in test [1], in test [2], in test [3] and in test [4] was inactive.

With `CCCCn1c(=S)[nH]c2ncccc2c1=O`, the outcome in test [1] and in test [4] was inactive. In addition, the potentiation in test [2] was 34.5% (active); in test [3], 173% (active).

Turning to `O=C(CCC(=O)c1ccc(F)cc1)Nc1cc(Cl)cc(Cl)c1`, the result in test [1], in test [2], in test [3] and in test [4] was inactive.

As for `CC(/C=N/n1c(-c2ccc(C)cc2)n[nH]c1=S)=C\c1ccco1`, the result in test [1], in test [2], in test [3] and in test [4] was inactive.

Take `CN1CCN(c2ccccc2NC(=S)NC(=O)c2cc3ccccc3o2)CC1`: the result in test [1], in test [2], in test [3] and in test [4] was inactive.

For `O=C(CN(c1ccc(Cl)cc1)S(=O)(=O)c1ccc(Cl)c([N+](=O)[O-])c1)NCCc1ccc(F)cc1`, the result in test [1], in test [2], in test [3] and in test [4] was inactive.

For the compound `Cc1nn(C)c(C(=O)NC(=S)Nc2ccc([N+](=O)[O-])cc2)c1Cl`, in test [1], the activation is 166% (active). The potentiation was 72% (active) in test [2] and 196% (active) in test [3]. In test [4], the outcome was inactive.

For the compound `COc1cc(C(=O)NC(=S)NC(C)C)cc(OC)c1OC`, the result in test [1], in test [2], in test [3] and in test [4] was inactive.

With `O=c1c2ccc(Cl)cc2nc(-c2ccc([N+](=O)[O-])cc2)n1O`, the activation in test [1] was 345% (active). The potentiation in test [2] is 90.5% (active); in test [3], 428% (active). For the same compound, the result in test [4] was inactive.

For the compound `CN(C)c1oc(-c2ccc(OCc3ccc(Cl)cc3)cc2)nc1C#N`, the outcome in test [1], in test [2], in test [3] and in test [4] was inactive.

As for `O=c1c2cccnc2[nH]c(=S)n1CCC1=CCCCC1`, the activation in test [1] is 258% (active). Also, the potentiation in test [2] was 64% (active); in test [3] it was 229% (active). In test [4], the outcome was inactive.
